Published values of several laboratories.
Each line is one published result; the experiments were not run side by side.
Target: Serine/threonine-protein kinase WNK4 (WNK4, Homo sapiens, UniProt Q96J92)

SMILES | read-out | method | concentration | remaining binding
C[C@H]1CCN(c2nccc(-c3cnn4ncccc34)n2)C1 | binding | – | 1 µM | 79%
CN(C)CC#Cc1ccc(OCCCc2sc(N3CCc4cccc(C(=O)Nc5nc6ccccc6s5)c4C3)nc2C(=O)O)c(F)c1 | cell-free assay | competition with immobilised ligand | 1 µM | 81%
N[C@@H]1CCN(c2nccc(-c3cnn4ncccc34)n2)C1 | binding | – | 1 µM | 100%
O=C(NCC1CCOCC1)c1n[nH]cc1NC(=O)c1c(F)cccc1F | binding | competition with immobilised ligand | 1 µM | 86%
O=C(Nc1cccnn1)N1CC(C/C=C/c2cncc(Oc3ccc(C(F)(F)F)cn3)n2)C1 | cell-free assay | competition with immobilised ligand | 1 µM | 0%
CNC(=O)[C@@H]1CC[C@@H](n2c(-c3ccc4cnccc4c3)nc3ccc(C(=O)NCc4cccc(C(N)=O)c4)cc32)C1 | binding | competition with immobilised ligand | 1 µM | 100%
COc1ccnn2ncc(-c3ccnc(N(C)C)n3)c12 | binding | – | 1 µM | 100%
CCCCN(CCCC)C(=O)CN1C[C@H](c2cc(OC)c3c(c2)OCO3)[C@@H](C(=O)O)[C@@H]1CC(C)(C)CCC | cell-free assay | competition with immobilised ligand | 1 µM | 97.9%
COc1cnc(Nc2cccc(S(N)(=O)=O)c2)nc1N1CCN(c2ccccc2)C(=O)C1 | binding | competition with immobilised ligand | 1 µM | 89%
O=C(NCCCN1CCOCC1)c1ccc(Nc2nccc(-c3cc4ccccc4s3)n2)cc1 | binding | competition with immobilised ligand | 1 µM | 71%
CN(CCCC(F)(F)F)c1nccc(-c2cnn3ncccc23)n1 | binding | – | 1 µM | 91%
CC(=O)c1c(NS(C)(=O)=O)c2cc(-c3ccc(Cl)cc3)c(-c3ccc(Cl)cc3Cl)nc2n(C)c1=O | cell-free assay | competition with immobilised ligand | 1 µM | 96%
CN(C)c1nccc(-c2cnn3ncccc23)n1 | binding | – | 1 µM | 59%
COc1cccc(CNC(=O)c2nc3scc(COCc4ccc(C(=O)O)cc4)c3c(=O)[nH]2)c1 | cell-free assay | competition with immobilised ligand | 1 µM | 100%
O=C(c1ccc(Nc2nccc(-c3cc4ccccc4s3)n2)cc1)N1CCC(N2CCCC2)CC1 | binding | competition with immobilised ligand | 1 µM | 92%
NS(=O)(=O)c1cc(NC(=O)C2(c3ccccc3Cl)CC2)ccc1Oc1cccc(Cl)c1 | cell-free assay | competition with immobilised ligand | 1 µM | 81%
Cc1cnc(Nc2ccc(C(=O)N3CCC(N4CCCC4)CC3)cc2)nc1-c1cc2ccccc2s1 | binding | competition with immobilised ligand | 1 µM | 73%
FC(F)(F)Oc1cccc(-c2cnc3ccc(-c4ccncc4)nn23)c1 | binding | competition with immobilised ligand | 5 µM | 100%
COc1ncc2cc3ccccc3nc2c1C#N | cell-free assay | competition with immobilised ligand | 5 µM | 80%
CC1CCCN1c1nccc(-c2cnn3ncccc23)n1 (centres unmarked) | binding | – | 1 µM | 100%
